# Sampled rows, rich in hits. Any-hit rate of the full collection: about 2.5%.
# NR2E3 ag-1: agonists of human NR2E3 nuclear receptor; Q9Y5X4; CHO-S Gal4-NCOR/VP16-NR2E3 two-hybrid, luciferase; inhibition of corepressor binding, % at 3.98 µM; actives 0.35% (n = 360,000);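 active means inhibition above the mean of all tested compounds plus 3 SD, cut at about 70% in these data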;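 further: higher means lower luciferase signal from less NR2E3 corepressor binding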
# ADAM17 inh: inhibits human ADAM17; P78536; recombinant ADAM17, EDANS/DABCYL FRET peptide cleavage; actives 0.83% (n = 370,000); inhibition, % at 6.95 µM;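 active means inhibition above the mean of compounds lying between control limits plus 3 SD, set per campaign, cut at about 8.5% in these data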
# ADAM10 inh: ADAM10 inhibition, QFRET primary screen; actives 0.62% (n = 370,000); recombinant ADAM10, EDANS/DABCYL FRET peptide cleavage, 3 h; inhibition, % at 7 µM; O14672;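 active means inhibition above a per-campaign cutoff equal to the mean of compounds falling between control-based bounds plus 3 SD, cut at about 20% in these data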
# JMJD2C inh: blocks human GASC-1 demethylase activity. AID 2099. actives 0.069% (n = 330,000). Q9H3R0. inhibition, % at 2.35 µM. GST-JMJD2C(1-420) H3K9me3 demethylation, DELFIA europium;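 active means more than half of a compound's replicate wells show inhibition beyond 50%, single wells judged on their own value; inconclusive means some, but no more than half, of replicates pass 50% inhibition; inactive means no replicate passes 50% inhibition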;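 further: signal counts dimethyl H3K9 product captured on neutravidin plate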
# KLK7 zymogen act: activators of human kallikrein-7 zymogen. purified proKLK7, EDANS-DABCYL substrate fluorescence; 100% is mature enzyme control, 0% vehicle. activation, % at 7 µM. actives 0.9% (n = 370,000). AID 652039;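 active means activation above the mean of all tested compounds plus 3 SD, computed per campaign excluding outliers beyond control limits, cut at about 13% in these data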
# Target sequence (P49862 whole entry, looked up): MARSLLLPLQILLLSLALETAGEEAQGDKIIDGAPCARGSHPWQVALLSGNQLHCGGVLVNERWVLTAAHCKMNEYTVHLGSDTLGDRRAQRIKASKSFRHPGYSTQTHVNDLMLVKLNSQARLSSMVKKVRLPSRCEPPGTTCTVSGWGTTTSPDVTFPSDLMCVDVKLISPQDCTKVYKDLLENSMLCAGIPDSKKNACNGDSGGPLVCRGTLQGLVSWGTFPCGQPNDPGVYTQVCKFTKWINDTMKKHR
# NR2E3 ag-2: NR2E3 (human) agonism. inhibition of corepressor binding, % at 4.78 µM. AID 2300. GST-NR2E3/biotin-RetCOR TR-FRET, 1536-well. actives 0.12% (n = 320,000). Q9Y5X4;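 active means percent inhibition above the cutoff of mean plus 3 SD of all tested compounds, set per screening campaign, cut at about 20% in these data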
#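 system = GST-tagged NR2E3 plus biotinylated RetCOR corepressor | input = 1.35 nM GST-NR2E3 | also added = 7 nM biotin-RetCOR | schedule = 5 h incubation at 4 °C | measured by = TR-FRET with europium anti-GST and streptavidin-D2, 340 nm excitation | read-out = percent loss of FRET ratio relative to control wells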
# A number is an active result; - = inactive; ? = inconclusive; . = no result given.
SMILES,NR2E3 ag-1,ADAM17 inh,ADAM10 inh,JMJD2C inh,KLK7 zymogen act,NR2E3 ag-2
Cc1cccc(NC(=O)C2CCN(S(=O)(=O)c3cccc4nsnc34)CC2)n1,-,-,-,51.7,-,-
COc1ccc(C(=O)c2nccc3cc(OC)c(OC)cc23)cc1OC,-,.,.,-,.,20
CCCCNS(=O)(=O)c1ccc2nc(SCC(=O)Nc3sccc3C#N)[nH]c2c1,-,13,20,-,-,-
CCOc1ccc(N=Cc2ccc([N+](=O)[O-])cc2)c(O)c1,-,-,-,.,18,.
O=C(Nc1cc(Sc2ccccn2)cc([N+](=O)[O-])c1)c1cccc(F)c1,-,11,-,-,-,-
COc1ccc(/C=C\C(=O)O[C@@H]2C(O)C(O[C@@H]3OC(C)[C@H](O[C@@H]4OCC(O[C@H]5O[C@H](CO)[C@@H](O)C(O)C5O)C(O)C4O)C(O)C3O)[C@H](OC(=O)[C@]34CCC(C)(C)C[C@@H]3C3=CCC5[C@@]6(C)CC(O)C(O[C@@H]7OC(CO)C(O)[C@H](O)[C@H]7O)[C@@](C)(C(=O)O)C6CC[C@@]5(C)[C@]3(CO)CC4)O[C@H]2C)cc1 (stereo partly specified),96.5,.,.,-,.,.
Oc1ccc(C2C=C(c3ccc(F)cc3)Nc3ncnn32)cc1 (stereo unspecified),-,-,-,-,27,.
CC1CCCCN1Cc1c(O)ccc2c(=O)c(-c3ccc(Cl)cc3Cl)coc12 (stereo unspecified),-,-,-,-,-,-
COc1cc(-c2nnc(COC(=O)c3ccc([N+](=O)[O-])o3)o2)cc(OC)c1OC,-,-,-,.,-,.
O=C1C(=Cc2cn(-c3ccccc3)nc2-c2ccc(OCc3ccccc3)cc2)SC(=S)N1CCS(=O)(=O)O,-,-,29.2,.,-,.
CC1=C(C)/C(=N\OS(=O)(=O)c2ccccc2)C=CC1=O,74,.,.,-,.,-
CC(C)(C)OC(=O)N1CCCC(C(=O)Nc2cccc(C(=O)NCCc3ccccc3)c2)C1 (stereo unspecified),-,-,-,.,-,.
CCOC(=O)CN1C(=O)CCSc2ccc(Cl)cc21,-,-,-,-,-,-
O=C(NCc1ccccc1F)c1ccc(S(=O)(=O)Nc2cccc(C(F)(F)F)c2)cc1,-,-,-,-,-,-
COc1cccc(C(C[N+](=O)[O-])c2c(C)[nH]n(-c3ccccc3)c2=O)c1 (stereo unspecified),-,-,-,69,-,-
CCCN(CC1CC1)C(=O)c1ccc(CNC(=O)c2cccc(Br)c2)cc1,.,-,-,.,-,.
Cc1cccc(Nc2nc(-c3c(C)nc4ccccn34)cs2)c1,78,-,-,?,-,-
O=C(NCCOc1ccccc1)c1ccccc1Cl,-,-,-,-,-,-
COc1ccc2c(c1)O/C(=C\c1ccccc1C)C2=O,-,-,-,-,-,-
C=C1C(=O)C=C2CN(C(=O)c3ccccc3)[C@@](Cc3ccc(F)cc3)(C(=O)OC)[C@@H]12,72,.,.,-,.,-
CC(=O)c1cccc(NS(=O)(=O)c2ccc(C(=O)Nc3ccccc3)cc2)c1,75.0,-,-,-,-,-
COc1ccccc1-n1c(SCC(=O)N2CCCC2)nc2cccnc21,-,-,-,62,-,-
COc1ccc(C(=O)O/N=C(\C)c2cnccn2)cc1,-,-,-,57,-,-
Cc1cccc2cc(C#N)c(N3CCC(O)CC3)nc12,-,-,-,-,-,-
CCN(Cc1ccccc1)S(=O)(=O)c1c(C)[nH]c(C)c1C(=O)N1CCCC1,-,-,-,-,-,-
SMILES,NR2E3 ag-1,ADAM17 inh,ADAM10 inh,JMJD2C inh,KLK7 zymogen act,NR2E3 ag-2
CCOC(=O)C1=C(O)/C(=C/c2ccc(-c3ccccc3C(=O)O)o2)SC1=Nc1ccc(C)cc1,-,-,-,.,-,.
C=CCNC(=O)CN(C(=O)c1ccncn1)c1cccc(Br)c1,.,-,-,.,-,.
COc1ccc2oc(C)c(C(=O)NN)c2c1,-,-,-,-,-,-
CCOC(=O)CCC(=O)c1c(C)oc2ccc(OC)cc12,-,9.9,-,-,-,-
Cc1cccc(NC(=O)C2CCCN(S(=O)(=O)c3c(C)nn(C)c3C)C2)n1 (stereo unspecified),-,-,-,63.0,-,-
COc1ccc(NC(=O)C2CCCCN2N)cc1OCC(C)C (stereo unspecified),-,-,-,80.4,-,-
CCn1c(SC2CCOC2=O)nnc1-c1ccc(Cl)cc1 (stereo unspecified),-,-,-,-,-,-
CCc1ccc(-c2nc(CSCC(=O)N3CCN(c4ccccn4)CC3)c(C)o2)cc1,83.8,-,-,-,-,-
Cc1nc2ccccc2n1C(c1cccnc1)c1nc2ccccc2[nH]1 (stereo unspecified),.,-,-,.,-,.
O=C(CSc1cccc2cccnc12)OCC(=O)c1ccccc1,-,-,-,-,73.3,-
CCOc1ccccc1Nc1nnc(SCC(=O)Nc2cccc(S(=O)(=O)NC3=NCCCCC3)c2)s1,-,-,-,-,-,-
CC(=O)NC(c1ccc(F)c(F)c1)c1nc(-c2ccccc2C)cs1 (stereo unspecified),-,-,-,.,-,.
CCOC(=O)c1cnn(-c2c(Cc3ccccc3)c(C)nc3c(-c4ccccc4)c(C)nn23)c1N,-,10,-,-,-,-
COc1ccc(CNN2CCCCC2C(=O)Nc2ccc(OC)c(OCC(C)C)c2)cc1OC (stereo unspecified),-,-,-,-,-,-
COC(=O)c1cc2c(s1)-c1cc(F)ccc1OC2,-,-,-,-,-,-
Cc1ccccc1-c1ccc(=O)n(CC(=O)Nc2ccc(N3CCOCC3)cc2)n1,-,-,-,57,-,-
Nc1ncccc1OCc1ccc(Cl)c(Cl)c1,-,-,-,-,-,-
COc1nc(OC)nc(N2CCC(C(=O)N(C)Cc3ccccc3F)CC2)n1,.,-,-,.,-,.
COc1cccc(CN2CCC(C)(Oc3cccc(Cl)c3)C2)c1OC (stereo unspecified),-,-,-,.,-,.
CN(C(=O)c1cccc(NC(=O)Cc2cccc(NC(=O)C3CCN(C(=O)C4CCCCC4)CC3)c2)c1)C1CC1,-,-,-,.,-,.
CCOC(=O)C1(C)NC(c2cccs2)C2C(=O)N(c3ccc(OC)cc3)C(=O)C21 (stereo unspecified),-,-,-,54.8,-,-
O=C(C1CCCN1S(=O)(=O)c1ccc(F)cc1)N1CCc2ccccc2C1 (stereo unspecified),.,-,-,.,-,.
Cc1cccc(N2C(=O)C3C4C=CC(C4)C3C2=O)c1 (stereo unspecified),-,-,-,54,-,-
Cc1cc(/C=C2/SC(=S)N(c3cccc(C(F)(F)F)c3)C2=O)c(C)n1-c1cccnc1,88.4,.,.,-,.,-
Cn1cccc1-c1nc2ccc(NC(=O)c3cccs3)cc2[nH]1,-,-,-,58,-,-
